In ChEMBL document CHEMBL1147115 (2007):
≈ marks a conversion by molar mass, not a printed value.

Tests used:
[1] = test system: Klebsiella pneumoniae; assay: Antimicrobial activity against ESBL producing Klebsiella pneumoniae 268 isolate; format: functional
[2] = test system: Escherichia coli; assay: Antimicrobial activity against ESBL producing Escherichia coli 133 isolate; format: functional
[3] = test system: Klebsiella pneumoniae; assay: Antimicrobial activity against ESBL producing Klebsiella pneumoniae 265 isolate infected thigh infection model ICR mouse; format: functional, Thigh muscle
Summary of the method: (§1)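 Female ICR mice (~25 g) were made neutropenic with cyclophosphamide ip (150 and 100 mg/kg, days −4 and −1) and renally impaired with uranyl nitrate 5 mg/kg ip (day −3). Each thigh got 0.1 ml of 10^5 CFU/ml (or 10^7 for high inoculum) im 2 h pre-therapy. Human-simulated regimens were given sc, three mice per group, for 24 h. Efficacy was the log10 CFU/thigh change versus 0-h controls.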

[4] = test system: Escherichia coli; assay: Antimicrobial activity against ESBL producing Escherichia coli 130 isolate; format: functional
[5] = test system: Escherichia coli; assay: Antimicrobial activity against Escherichia coli 120 isolate infected thigh infection model ICR mouse; format: functional, Thigh muscle; summary of the method: as §1
[6] = test system: Escherichia coli; assay: Antimicrobial activity against ESBL producing Escherichia coli 285 isolate infected thigh infection model ICR mouse; format: functional, Thigh muscle; summary of the method: as §1
[7] = test system: Klebsiella pneumoniae; assay: Antimicrobial activity against ESBL producing Klebsiella pneumoniae 262 isolate infected thigh infection model ICR mouse; format: functional, Thigh muscle; summary of the method: as §1
[8] = test system: Klebsiella pneumoniae; assay: Antimicrobial activity against ESBL producing Klebsiella pneumoniae 260 isolate; format: functional
[9] = test system: Klebsiella pneumoniae; assay: Antimicrobial activity against ESBL producing Klebsiella pneumoniae 60 isolate infected thigh infection model ICR mouse; format: functional, Thigh muscle; summary of the method: as §1
[10] = test system: Escherichia coli; assay: Antimicrobial activity against ESBL producing Escherichia coli 311 isolate infected thigh infection model ICR mouse; format: functional, Thigh muscle; summary of the method: as §1
[11] = test system: Escherichia coli; assay: Antimicrobial activity against Escherichia coli ATCC 25922 isolate infected thigh infection model ICR mouse; format: functional, Thigh muscle; summary of the method: as §1
[12] = test system: Klebsiella pneumoniae; assay: Antimicrobial activity against ESBL producing Klebsiella pneumoniae 258 isolate; format: functional
[13] = test system: Klebsiella pneumoniae; assay: Antimicrobial activity against ESBL producing Klebsiella pneumoniae 255 isolate infected thigh infection model ICR mouse; format: functional, Thigh muscle; summary of the method: as §1
[14] = test system: Klebsiella pneumoniae; assay: Antimicrobial activity against ESBL producing Klebsiella pneumoniae 261 isolate; format: functional
[15] = test system: Escherichia coli; assay: Antimicrobial activity against Escherichia coli 120 isolate; format: functional
[16] = test system: Escherichia coli; assay: Antimicrobial activity against ESBL producing Escherichia coli 320 isolate; format: functional
[17] = test system: Klebsiella pneumoniae; assay: Antimicrobial activity against ESBL producing Klebsiella pneumoniae 264 isolate infected thigh infection model ICR mouse; format: functional, Thigh muscle; summary of the method: as §1
[18] = test system: Klebsiella pneumoniae; assay: Antimicrobial activity against ESBL producing Klebsiella pneumoniae 263 isolate infected thigh infection model ICR mouse; format: functional, Thigh muscle; summary of the method: as §1
[19] = test system: Klebsiella pneumoniae; assay: Antimicrobial activity against ESBL producing Klebsiella pneumoniae 261 isolate infected thigh infection model ICR mouse; format: functional, Thigh muscle; summary of the method: as §1
[20] = test system: Klebsiella pneumoniae; assay: Antimicrobial activity against ESBL producing Klebsiella pneumoniae 259 isolate infected thigh infection model ICR mouse; format: functional, Thigh muscle; summary of the method: as §1
[21] = test system: Klebsiella pneumoniae; assay: Antimicrobial activity against ESBL producing Klebsiella pneumoniae 265 isolate; format: functional
[22] = test system: Escherichia coli; assay: Antimicrobial activity against Escherichia coli ATCC 25922 isolate; format: functional
[23] = test system: Klebsiella pneumoniae; assay: Antimicrobial activity against ESBL producing Klebsiella pneumoniae 258 isolate infected thigh infection model ICR mouse; format: functional, Thigh muscle; summary of the method: as §1
[24] = test system: Escherichia coli; assay: Antimicrobial activity against ESBL producing Escherichia coli 312 isolate; format: functional
[25] = test system: Klebsiella pneumoniae; assay: Antimicrobial activity against ESBL producing Klebsiella pneumoniae 101 isolate; format: functional
[26] = test system: Klebsiella pneumoniae; assay: Antimicrobial activity against ESBL producing Klebsiella pneumoniae 266 isolate; format: functional
[27] = test system: Klebsiella pneumoniae; assay: Antimicrobial activity against ESBL producing Klebsiella pneumoniae 256 isolate; format: functional
[28] = test system: Klebsiella pneumoniae; assay: Antimicrobial activity against ESBL producing Klebsiella pneumoniae 225 isolate infected thigh infection model ICR mouse; format: functional, Thigh muscle; summary of the method: as §1
[29] = test system: Escherichia coli; assay: Antimicrobial activity against ESBL producing Escherichia coli 133 isolate infected thigh infection model ICR mouse; format: functional, Thigh muscle; summary of the method: as §1
[30] = test system: Klebsiella pneumoniae; assay: Bacteriostasis activity against ESBL producing Klebsiella pneumonia 262 isolate at up to 1.5 ug/ml; format: functional
[31] = test system: Klebsiella pneumoniae; assay: Antimicrobial activity against ESBL producing Klebsiella pneumoniae 230 isolate infected thigh infection model ICR mouse; format: functional, Thigh muscle; summary of the method: as §1
[32] = test system: Escherichia coli; assay: Antimicrobial activity against ESBL producing Escherichia coli 130 isolate infected thigh infection model ICR mouse; format: functional, Thigh muscle; summary of the method: as §1
[33] = test system: Klebsiella pneumoniae; assay: Antimicrobial activity against ESBL producing Klebsiella pneumoniae 60 isolate; format: functional
[34] = test system: Klebsiella pneumoniae; assay: Antimicrobial activity against ESBL producing Klebsiella pneumoniae 270 isolate infected thigh infection model ICR mouse; format: functional, Thigh muscle; summary of the method: as §1
[35] = test system: Escherichia coli; assay: Antimicrobial activity against ESBL producing Escherichia coli 320 isolate infected thigh infection model ICR mouse; format: functional, Thigh muscle; summary of the method: as §1
[36] = test system: Klebsiella pneumoniae; assay: Antimicrobial activity against ESBL producing Klebsiella pneumoniae 259 isolate; format: functional
[37] = test system: Klebsiella pneumoniae; assay: Antimicrobial activity against ESBL producing Klebsiella pneumoniae 270 isolate; format: functional
[38] = test system: Klebsiella pneumoniae; assay: Activity against ESBL producing Klebsiella pneumonia 262 isolate at up to 4 ug/ml; format: functional
[39] = test system: Escherichia coli; assay: Antimicrobial activity against ESBL producing Escherichia coli 310 isolate infected thigh infection model ICR mouse; format: functional, Thigh muscle; summary of the method: as §1
[40] = test system: Escherichia coli; assay: Antimicrobial activity against ESBL producing Escherichia coli 321 isolate; format: functional
[41] = test system: Escherichia coli; assay: Antimicrobial activity against ESBL producing Escherichia coli 318 isolate infected thigh infection model ICR mouse; format: functional, Thigh muscle; summary of the method: as §1
[42] = test system: Klebsiella pneumoniae; assay: Antimicrobial activity against ESBL producing Klebsiella pneumoniae 254 isolate infected thigh infection model ICR mouse; format: functional, Thigh muscle; summary of the method: as §1
[43] = test system: Escherichia coli; assay: Antimicrobial activity against ESBL producing Escherichia coli 315 isolate; format: functional
[44] = test system: Escherichia coli; assay: Antimicrobial activity against ESBL producing Escherichia coli 322 isolate infected thigh infection model ICR mouse; format: functional, Thigh muscle; summary of the method: as §1
[45] = test system: Klebsiella pneumoniae; assay: Antimicrobial activity against ESBL producing Klebsiella pneumoniae 254 isolate; format: functional
[46] = test system: Escherichia coli; assay: Antimicrobial activity against ESBL producing Escherichia coli 321 isolate infected thigh infection model ICR mouse; format: functional, Thigh muscle; summary of the method: as §1
[47] = test system: Klebsiella pneumoniae; assay: Antimicrobial activity against ESBL producing Klebsiella pneumoniae 101 isolate infected thigh infection model ICR mouse; format: functional, Thigh muscle; summary of the method: as §1
[48] = test system: Escherichia coli; assay: Antimicrobial activity against ESBL producing Escherichia coli 243 isolate; format: functional
[49] = test system: Escherichia coli; assay: Antimicrobial activity against ESBL producing Escherichia coli 315 isolate infected thigh infection model ICR mouse; format: functional, Thigh muscle; summary of the method: as §1
[50] = test system: Escherichia coli; assay: Antimicrobial activity against ESBL producing Escherichia coli 322 isolate; format: functional
[51] = test system: Escherichia coli; assay: Antimicrobial activity against ESBL producing Escherichia coli 311 isolate; format: functional
[52] = test system: Klebsiella pneumoniae; assay: Antimicrobial activity against ESBL producing Klebsiella pneumoniae 225 isolate; format: functional
[53] = test system: Klebsiella pneumoniae; assay: Antimicrobial activity against ESBL producing Klebsiella pneumoniae 255 isolate; format: functional
[54] = test system: Klebsiella pneumoniae; assay: Antimicrobial activity against ESBL producing Klebsiella pneumoniae 256 isolate infected thigh infection model ICR mouse; format: functional, Thigh muscle; summary of the method: as §1
[55] = test system: Klebsiella pneumoniae; assay: Antimicrobial activity against ESBL producing Klebsiella pneumoniae 264 isolate; format: functional
[56] = test system: Escherichia coli; assay: Antimicrobial activity against ESBL producing Escherichia coli 312 isolate infected thigh infection model ICR mouse; format: functional, Thigh muscle; summary of the method: as §1
[57] = test system: Klebsiella pneumoniae; assay: Antimicrobial activity against ESBL producing Klebsiella pneumoniae 260 isolate infected thigh infection model ICR mouse; format: functional, Thigh muscle; summary of the method: as §1
[58] = test system: Escherichia coli; assay: Antimicrobial activity against ESBL producing Escherichia coli 285 isolate; format: functional
[59] = test system: Klebsiella pneumoniae; assay: Antimicrobial activity against ESBL producing Klebsiella pneumoniae 230 isolate; format: functional
[60] = test system: Klebsiella pneumoniae; assay: Antimicrobial activity against ESBL producing Klebsiella pneumoniae 262 isolate; format: functional
[61] = test system: Escherichia coli; assay: Antimicrobial activity against ESBL producing Escherichia coli 243 isolate infected thigh infection model ICR mouse; format: functional, Thigh muscle; summary of the method: as §1
[62] = test system: Klebsiella pneumoniae; assay: Antimicrobial activity against ESBL producing Klebsiella pneumoniae 268 isolate infected thigh infection model ICR mouse; format: functional, Thigh muscle; summary of the method: as §1
[63] = test system: Klebsiella pneumoniae; assay: Antimicrobial activity against ESBL producing Klebsiella pneumoniae 266 isolate infected thigh infection model ICR mouse; format: functional, Thigh muscle; summary of the method: as §1
[64] = test system: Klebsiella pneumoniae; assay: Antimicrobial activity against ESBL producing Klebsiella pneumoniae 257 isolate infected thigh infection model ICR mouse; format: functional, Thigh muscle; summary of the method: as §1
[65] = test system: Klebsiella pneumoniae; assay: Antimicrobial activity against ESBL producing Klebsiella pneumoniae 257 isolate; format: functional
[66] = test system: Escherichia coli; assay: Antimicrobial activity against ESBL producing Escherichia coli 310 isolate; format: functional
[67] = test system: Klebsiella pneumoniae; assay: Antimicrobial activity against ESBL producing Klebsiella pneumoniae 263 isolate; format: functional
[68] = test system: Escherichia coli; assay: Antimicrobial activity against ESBL producing Escherichia coli 118 isolate; format: functional

SMILES: C[C@@H](O)[C@H]1C(=O)N2C(C(=O)O)=C(S[C@@H]3CN[C@H](C(=O)Nc4cccc(C(=O)O)c4)C3)[C@H](C)[C@H]12
- MIC [1]: 0.25 µg/mL (≈ 0.526 µM)
- MIC [2]: 1.5 µg/mL (≈ 3.15 µM)
- fT>MIC [3]: 40%
- MIC [4]: 1 µg/mL (≈ 2.1 µM)
- fT>MIC [5]: 77%
- fT>MIC [6]: 80%
- fT>MIC [7]: 0%
- MIC [8]: 1 µg/mL (≈ 2.1 µM)
- fT>MIC [9]: 90%
- fT>MIC [10]: 10%
- fT>MIC [11]: 93%
- MIC [12]: 16 µg/mL (≈ 33.6 µM)
- fT>MIC [13]: 20%
- MIC [14]: 128 µg/mL (≈ 269 µM)
- MIC [15]: 0.03 µg/mL (≈ 0.0631 µM)
- MIC [16]: 0.5 µg/mL (≈ 1.05 µM)
- fT>MIC [17]: 10%
- fT>MIC [18]: 0%
- fT>MIC [19]: 0%
- fT>MIC [20]: 0%
- MIC [21]: 0.5 µg/mL (≈ 1.05 µM)
- MIC [22]: 0.008 µg/mL (≈ 0.0168 µM)
- fT>MIC [23]: 0%
- MIC [24]: 0.19 µg/mL (≈ 0.4 µM)
- MIC [25]: 0.094 µg/mL (≈ 0.198 µM)
- MIC [26]: 8 µg/mL (≈ 16.8 µM)
- MIC [27]: 32 µg/mL (≈ 67.3 µM)
- fT>MIC [28]: 87%
- fT>MIC [29]: 23%
- MIC [30]: 1.5 µg/mL (≈ 3.15 µM)
- fT>MIC [31]: 60%
- fT>MIC [32]: 30%
- MIC [33]: 0.012 µg/mL (≈ 0.0252 µM)
- fT>MIC [34]: 40%
- fT>MIC [35]: 40%
- MIC [36]: 16 µg/mL (≈ 33.6 µM)
- MIC [37]: 0.5 µg/mL (≈ 1.05 µM)
- MIC [38]: 4 µg/mL (≈ 8.41 µM)
- fT>MIC [39]: 67%
- MIC [40]: 0.012 µg/mL (≈ 0.0252 µM)
- fT>MIC [41]: 90%
- fT>MIC [42]: 0%
- MIC [43]: 0.032 µg/mL (≈ 0.0673 µM)
- fT>MIC [44]: 90%
- MIC [45]: 16 µg/mL (≈ 33.6 µM)
- fT>MIC [46]: 90%
- fT>MIC [47]: 60%
- MIC [48]: 0.064 µg/mL (≈ 0.135 µM)
- fT>MIC [49]: 77%
- MIC [50]: 0.012 µg/mL (≈ 0.0252 µM)
- MIC [51]: 4 µg/mL (≈ 8.41 µM)
- MIC [52]: 0.016 µg/mL (≈ 0.0336 µM)
- MIC [53]: 2 µg/mL (≈ 4.21 µM)
- fT>MIC [54]: 0%
- MIC [55]: 4 µg/mL (≈ 8.41 µM)
- fT>MIC [56]: 53%
- fT>MIC [57]: 30%
- MIC [58]: 0.023 µg/mL (≈ 0.0484 µM)
- MIC [59]: 0.094 µg/mL (≈ 0.198 µM)
- MIC [60]: 64 µg/mL (≈ 135 µM)
- fT>MIC [61]: 67%
- fT>MIC [62]: 47%
- fT>MIC [63]: 0%
- fT>MIC [64]: 0%
- MIC [65]: 16 µg/mL (≈ 33.6 µM)
- MIC [66]: 0.064 µg/mL (≈ 0.135 µM)
- MIC [67]: 8 µg/mL (≈ 16.8 µM)
- MIC [68]: 0.012 µg/mL (≈ 0.0252 µM)
